{"source": "ChEMBL document CHEMBL1154497", "about": "“Evaluating the potential of vacuolar ATPase inhibitors as anticancer agents and multigram synthesis of the potent salicylihalamide analog saliphenylhalamide” (Bioorg Med Chem Lett, 2008)", "key": {"[1]": {"test_system": "SK-MEL-5", "experiment": "Cytotoxicity against human SK-MEL-5 cells expressing vacuolar ATPase", "format": "functional, cell-based", "method_in_brief": "(§1)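 Cancer cell lines treated across a range of compound concentrations; the concentration inhibiting growth by 50% was calculated. IC50 given as average ± standard deviation of three experiments.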"}, "[2]": {"test_system": "A549", "experiment": "Cytotoxicity against human A549 cells expressing vacuolar ATPase", "format": "functional, cell-based", "method_in_brief": "as §1"}, "[3]": {"experiment": "Growth inhibition of human HME50T cells at 100 nM", "format": "functional"}, "[4]": {"test_system": "HCT-116", "experiment": "Cytotoxicity against human HCT116 cells expressing vacuolar ATPase", "format": "functional, cell-based", "method_in_brief": "as §1"}, "[5]": {"test_system": "HOS", "experiment": "Cytotoxicity against human HOS cells expressing vacuolar ATPase", "format": "functional, cell-based", "method_in_brief": "as §1"}, "[6]": {"experiment": "Cytotoxicity against human MCF7/DX cells expressing vacuolar ATPase", "format": "functional, cell-based", "method_in_brief": "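Doxorubicin-resistant MCF-7 subline, resistant to chemotherapeutics that are P-glycoprotein substrates. Cells treated across a range of compound concentrations; the concentration inhibiting growth by 50% was calculated. IC50 given as average ± standard deviation of three experiments.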"}, "[7]": {"test_system": "PANC-1", "experiment": "Cytotoxicity against human PANC1 cells expressing vacuolar ATPase", "format": "functional, cell-based", "method_in_brief": "as §1"}, "[8]": {"test_system": "A2058", "experiment": "Cytotoxicity against human A2058 cells expressing vacuolar ATPase", "format": "functional, cell-based", "method_in_brief": "as §1"}, "[9]": {"test_system": "SK-MEL-28", "experiment": "Cytotoxicity against human SK-MEL-28 cells expressing vacuolar ATPase", "format": "functional, cell-based", "method_in_brief": "as §1"}, "[10]": {"test_system": "SK-HEP1", "experiment": "Cytotoxicity against human SKHEP1 cells expressing vacuolar ATPase", "format": "functional, cell-based", "method_in_brief": "as §1"}, "[11]": {"test_system": "MDA-MB-231", "experiment": "Cytotoxicity against human MDA-MB-231 cells expressing vacuolar ATPase", "format": "functional, cell-based", "method_in_brief": "as §1"}, "[12]": {"test_system": "NCI-H460", "experiment": "Cytotoxicity against human NCI-H460 cells expressing vacuolar ATPase", "format": "functional, cell-based", "method_in_brief": "as §1"}, "[13]": {"test_system": "HCT-15", "experiment": "Cytotoxicity against human HCT15 cells expressing vacuolar ATPase", "format": "functional, cell-based", "method_in_brief": "as §1"}, "[14]": {"test_system": "HT-29", "experiment": "Cytotoxicity against human HT-29 cells expressing vacuolar ATPase", "format": "functional, cell-based", "method_in_brief": "as §1"}, "[15]": {"test_system": "ASPC1", "experiment": "Cytotoxicity against human AsPC1 cells expressing vacuolar ATPase", "format": "functional, cell-based", "method_in_brief": "as §1"}, "[16]": {"test_system": "SK-MES-1", "experiment": "Cytotoxicity against human SKMES1 cells expressing vacuolar ATPase", "format": "functional, cell-based", "method_in_brief": "as §1"}, "[17]": {"test_system": "MG-63", "experiment": "Cytotoxicity against human MG63 cells expressing vacuolar ATPase", "format": "functional, cell-based", "method_in_brief": "as §1"}, "[18]": {"test_system": "HepG2", "experiment": "Cytotoxicity against human HepG2 cells expressing vacuolar ATPase", "format": "functional, cell-based", "method_in_brief": "as §1"}, "[19]": {"test_system": "MCF7", "experiment": "Cytotoxicity against human MCF7 cells expressing vacuolar ATPase", "format": "functional, cell-based", "method_in_brief": "as §1"}, "[20]": {"test_system": "SW480", "experiment": "Cytotoxicity against human SW480 cells expressing vacuolar ATPase", "format": "functional, cell-based", "method_in_brief": "as §1"}, "[21]": {"test_system": "NCI-H1299", "experiment": "Cytotoxicity against human NCI-H1299 cells expressing vacuolar ATPase", "format": "functional, cell-based", "method_in_brief": "as §1"}, "[22]": {"experiment": "Growth inhibition of human HME50 cells at 100 nM", "format": "cell-based"}}}
{"molecule": "C[C@H]1C/C=C/Cc2cccc(O)c2C(=O)O[C@@H](C/C=C/NC(=O)C#Cc2ccccc2)C[C@H]1O", "note": "[SALIPHENYLHALAMIDE]", "values": [{"measurement": "IC50", "setting": "[1]", "value": 106, "unit": "nM"}, {"measurement": "IC50", "setting": "[2]", "value": 146, "unit": "nM"}, {"measurement": "inhibition at 0.1 µM", "setting": "[3]", "value": 95, "unit": "%"}, {"measurement": "IC50", "setting": "[4]", "value": 69.3, "unit": "nM"}, {"measurement": "IC50", "setting": "[5]", "value": 48.8, "unit": "nM"}, {"measurement": "IC50", "setting": "[6]", "value": 160, "unit": "nM"}, {"measurement": "IC50", "setting": "[7]", "value": 124, "unit": "nM"}, {"measurement": "IC50", "setting": "[8]", "value": 154, "unit": "nM"}, {"measurement": "IC50", "setting": "[9]", "value": 98.5, "unit": "nM"}, {"measurement": "IC50", "setting": "[10]", "value": 40.7, "unit": "nM"}, {"measurement": "IC50", "setting": "[11]", "value": 180, "unit": "nM"}, {"measurement": "IC50", "setting": "[12]", "value": 52.9, "unit": "nM"}, {"measurement": "IC50", "setting": "[13]", "value": 100, "unit": "nM"}, {"measurement": "IC50", "setting": "[14]", "value": 89.9, "unit": "nM"}, {"measurement": "IC50", "setting": "[15]", "value": 75.9, "unit": "nM"}, {"measurement": "IC50", "setting": "[16]", "value": 76.4, "unit": "nM"}, {"measurement": "IC50", "setting": "[17]", "value": 449, "unit": "nM"}, {"measurement": "IC50", "setting": "[18]", "value": 79.2, "unit": "nM"}, {"measurement": "IC50", "setting": "[19]", "value": 156, "unit": "nM"}, {"measurement": "IC50", "setting": "[20]", "value": 425, "unit": "nM"}, {"measurement": "IC50", "setting": "[21]", "value": 77.2, "unit": "nM"}]}
{"molecule": "CC/C=C\\C=C/C(=O)N/C=C/C[C@H]1C[C@@H](O)[C@@H](C)C/C=C/Cc2cccc(O)c2C(=O)O1", "note": "[SALICYLIHALAMIDE A]", "values": [{"measurement": "inhibition at 0.1 µM", "setting": "[3]", "value": 75, "unit": "%"}, {"measurement": "inhibition at 0.1 µM", "setting": "[22]", "value": 60, "unit": "%"}]}
